From PubChem
The list is not random: actives were taken first. Their share in the collection is about 1.3%.
CRFBP-R2 block – antagonists of CRF-BP/CRF-R2 complex, primary screen, cell-based, HEK293, calcium dye fluorescence, uHTS. CRF-induced calcium fluorescence. inhibition, % at 11.8 µM. 350,000 tested, 0.59% active;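 active means inhibition of the ligand-induced calcium signal above about 50% at the single tested concentration, limit read from the data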
CRFBP-R2 agonist – agonists of CRF-BP/CRF-R2 complex, primary screen, cell-based, HEK293, calcium dye fluorescence, uHTS; CRF-binding protein / CRF receptor 2 complex (human); calcium dye fluorescence (FLIPR); percent of saturating CRF peptide response; activation, % at 13.2 µM; 350,000 tested, 0.46% active; AID 588473, 2011;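 active means activation of at least 50%, plus an integration ratio under a set limit after plate pattern correction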;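 further: plate controls were neutral control wells without compound for no effect and CRF at EC100 for full effect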
DDE Tn7 FP inh – inhibitors of Tn7 peptide binding to fibrin DD(E), primary screen, biochemical, fluorescence polarization, human fibrin, Tn7 probe; Fibrinogen beta chain (Homo sapiens), P02675; AID 720508, 2013; inhibition, % at 8.3 µM; FP displacement of FITC-Tn7 peptide from fibrin DD(E); 0% = median of compound wells per plate; 370,000 tested, 0.13% active;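 active means inhibition above the mean of compounds falling within the control limits plus 3 SD of them, cut at about 14% in these data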;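 further: 0% = plate median of compound wells and 100% = 10 µM Aha-Tn7 peptide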
Target sequence (P02675 whole entry, looked up): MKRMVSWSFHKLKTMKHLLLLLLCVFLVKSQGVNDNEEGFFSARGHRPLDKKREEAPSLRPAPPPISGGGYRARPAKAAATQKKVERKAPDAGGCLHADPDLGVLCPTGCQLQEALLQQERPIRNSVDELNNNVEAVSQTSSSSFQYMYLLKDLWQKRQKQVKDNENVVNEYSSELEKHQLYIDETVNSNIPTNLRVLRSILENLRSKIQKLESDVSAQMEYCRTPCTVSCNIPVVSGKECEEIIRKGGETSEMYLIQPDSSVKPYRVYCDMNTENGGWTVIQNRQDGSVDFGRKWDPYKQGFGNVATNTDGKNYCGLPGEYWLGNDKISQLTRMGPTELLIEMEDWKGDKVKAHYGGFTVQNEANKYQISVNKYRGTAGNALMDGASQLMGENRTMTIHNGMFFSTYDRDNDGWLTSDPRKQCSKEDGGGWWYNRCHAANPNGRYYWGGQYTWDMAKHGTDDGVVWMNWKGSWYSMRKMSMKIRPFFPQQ
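Assay system: Human fibrin DD(E) protein | Medium: Tris buffer with calcium and detergent, pH 7.8 | Reagent: 0.1 µM fluorescent Tn7 | Compound dosing: Single point at 8.3 µM | Times: 10 min preincubation, 3 h with tracer, room temperature | Detection: Fluorescence polarization of the labelled Tn7 tracer | Controls: Aha-Tn7 high control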
DDE Tn6 FP inh – inhibitors of Tn6 peptide binding to fibrin DD(E), primary screen, biochemical, fluorescence polarization, human fibrin, Tn6 probe; AID 720509, 2013; Fibrin DD(E) TRITC-Tn6 fluorescence polarization displacement; 370,000 tested, 0.21% active; inhibition, % at 8.3 µM;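 active means inhibition above a per-campaign cutoff: mean of compounds within control limits plus 3 SD, cut at about 15% in these data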;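 further: 0% = median of all compound wells on the plate and 100% = blocking peptide control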
* marks the source's active call; other numbers are inactive results; / = not tested or not shown.

SMILES	CRFBP-R2 block	CRFBP-R2 agonist	DDE Tn7 FP inh	DDE Tn6 FP inh
COc1ccc2c(c1)[C@@]1(OCCC=C[C@H]1C)C(=O)N2CC1CC1	/	/	6	-7
Cc1ccc(S(=O)(=O)c2nc(S(C)(=O)=O)sc2N2CCOCC2)cc1	95*	2	1	5
Cc1cccc(-n2c(SCC(=O)N3CC(=O)Nc4ccccc43)nc3ccccc3c2=O)c1C	55*	4	-8	0
CCCCNc1c2c3c(cccc3n(C)c1=O)C(=O)c1ccccc1-2	-272	239*	/	/
CC(OC(=O)/C(C#N)=C/c1ccc(N(C)C)cc1)C(=O)N(C)Cc1ccccc1 (stereo not given)	-61	63*	-15	-3
O=C(/C=C(\Nc1cccc(Cl)c1F)c1ccccc1)c1ccccc1	/	/	9	-1
CCn1c(C)nc2cc(C(=O)NN=Cc3ccc([N+](=O)[O-])cc3)ccc21	73*	2	-3	-8
O=C1/C(=C/c2cccnc2)SC(=S)N1Cc1ccco1	16	-4	6	4
CCOc1ccccc1C(=O)Nc1ccc2nc(C)[nH]c(=O)c2c1	/	/	-5	-3
CC(=C1SC(=S)NC1=O)c1ccccc1	33	-4	-5	8
O=C(Nc1cccc(F)c1)c1cc(S(=O)(=O)N2CCOCC2)ccc1N1CCCC1	-35	66*	/	/
CN(C)S(=O)(=O)c1ccc2c(c1)C(=O)c1cc(S(=O)(=O)N(C)C)ccc1CC2	9	0	-2	6
COc1ccc(C(CCOC(=O)Oc2ccccc2)c2cc(OC)cc(OC)c2)cc1 (stereo not given)	/	/	-6	3
CN1/C(=C\C=C(C#N)C#N)C(C)(C)c2ccccc21	-81	84*	3	5
Cc1ccc(C(=O)C2CCN(CC(=O)N3CCOCC3)CC2)cc1	/	/	6	11
COc1ccc(OCCN2C(=O)c3ccccc3C2=O)cc1	-2	0	2	4
COc1ccccc1C(=O)COC(=O)c1c(-c2ccccc2)noc1C	50*	1	5	1
CCOc1ccc(/C=N/OCC(=O)NC(c2ccccc2)c2ccccc2)cc1	-142	54*	5	-4
CC12CCCCN1CCCc1c2[nH]c2ccccc12 (stereo not given)	-4	50*	-6	0
O=[N+]([O-])c1cc([N+](=O)[O-])c2oc(-c3ccccc3)c(Br)c2c1O	57*	4	/	/
COC(=O)[C@H](C(C)C)N(Cc1cn(CC2CCCCC2)nn1)S(=O)(=O)c1ccc(F)cc1Br	/	/	-3	-12
OC(c1ccccc1)(c1ccccc1)C1CCN(CCCNc2ccc(C(F)(F)F)cc2)CC1	/	/	-3	5
COc1ccc(Cn2ccc3ccc(-c4ccc5ccn(Cc6ccccc6F)c5c4)cc32)cc1	/	/	1	-5
Cc1ccc(OCC(=O)NNC(=S)NC(=O)c2cccs2)c(C)c1	-15	50*	-3	-11
O=C(OC12CCCN(C1)/C(=C/c1ccc(Cl)cc1)C2)C1CCCCC1 (stereo not given)	/	/	-7	-5
